Measurements published in publication PMC8278208 (Toxicology Reports, 2021).
One block for each molecule: values may come before it.

Key:
[1] = Cell viability, resazurin assay, K562/Dox; assay type: cell-based, human; settings: human
In short: (§1)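 Cells seeded at 5×10^4 cells mL⁻¹ and exposed to a range of test compound concentrations for 48, 72 and 96 h. Resazurin solution (0.1 mg mL⁻¹) was then added, followed by a further 4 h incubation. Fluorescence was read at ex 570/em 590 nm. % viability = (F treated/F untreated control) × 100. Three independent experiments, mean ± S.E.; Student's t-test versus untreated control, p<0.05.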

[2] = tested on: doxorubicin-resistant K562/Dox (P-glycoprotein-overexpression) leukemia cells; assay: Cell viability, resazurin assay, K562/Dox; assay type: cell-based, human; settings: K562/Dox, 48, 72, and 96 h
In short: as §1

[3] = molecular target: human serum albumin (HSA) (Homo sapiens, UniProt P02768); assay: Fluorescence quenching of HSA by 4-HBA or VA; assay type: binding; settings: for fluorescence quenching mechanism: from temperature dependence of Ksv and Kq; for quenching rate constant Kq ± SE: τ0 5 ns; for enthalpy change ΔH / entropy change ΔS: from Kb at 298 and 310 K
human serum albumin (HSA), sequence (P02768 25-609): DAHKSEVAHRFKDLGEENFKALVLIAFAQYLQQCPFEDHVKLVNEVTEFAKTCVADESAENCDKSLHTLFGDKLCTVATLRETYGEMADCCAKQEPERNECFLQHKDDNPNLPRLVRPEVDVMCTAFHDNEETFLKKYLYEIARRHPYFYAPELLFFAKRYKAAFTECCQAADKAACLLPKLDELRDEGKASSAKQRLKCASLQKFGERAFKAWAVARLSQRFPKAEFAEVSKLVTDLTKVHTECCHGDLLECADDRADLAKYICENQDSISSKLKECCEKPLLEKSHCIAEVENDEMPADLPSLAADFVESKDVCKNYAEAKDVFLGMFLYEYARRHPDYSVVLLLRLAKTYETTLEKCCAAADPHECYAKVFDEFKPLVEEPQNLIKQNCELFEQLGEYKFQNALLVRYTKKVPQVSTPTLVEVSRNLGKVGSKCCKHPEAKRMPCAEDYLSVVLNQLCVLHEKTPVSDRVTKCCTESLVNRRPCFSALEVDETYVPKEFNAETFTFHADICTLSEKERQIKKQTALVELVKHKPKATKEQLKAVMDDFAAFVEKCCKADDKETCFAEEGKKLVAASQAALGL
In short: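 HSA (1 μM) in PBS was titrated with test compound to final 0–10,000 μM. Intrinsic fluorescence was recorded at ex 280 nm, em 290–500 nm, slits 5 nm, 1.0 cm cell, at 298 and 310 K and pH 6, 7.4 and 8. Intensity at 342 nm was fitted by Stern–Volmer (τ0 5 ns) for KSV/Kq and by double-log plot for Kb and n. ΔH, ΔS and ΔG were derived from these fits.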

K562 cancer cells = assay: Cell morphological observation by light microscope, K562; assay type: cell-based, human; settings: high concentrations (10 mM shown at 72 h), also at 48 and 96 h
[4] = tested on: doxorubicin-sensitive K562 leukemia cells; assay: Cell viability, resazurin assay, K562; assay type: cell-based, human; settings: for cell viability percentage vs control group: K562, 48, 72, and 96 h
In short: as §1

[5] = Cell viability, resazurin assay, K562; assay type: cell-based, human; settings: human, K562 cells (doxorubicin-sensitive leukemia)
In short: as §1

[6] = 0.01, 0.05, 0.1, 0.5, 1, and 5 mM
[7] = 298 and 310 K, pHs 7.4, 6.0 and 8.0

- concentrations at which fluorescence intensity of HSA decreased [3, 7]: 5–10,000 μM
- concentrations at which fluorescence intensity of HSA decreased ([3]; PBS pH 7.4, 298 K, 1 μM HSA): 5–10,000 μM
- fluorescence quenching mechanism [3]: static quenching mechanism
- Gibbs binding free energy change ΔG ([3]; pH 6.0, 298 K): -4.178 kcal/mol
- Stern-Volmer quenching constant KSV ± SE ([3]; pH 6.0, 298 K): 4.4982 ± 2.10 × 10^3 L mole^−1
- number of binding site n ± SE ([3]; pH 6.0, 298 K): 0.8623 ± 0.05
- quenching rate constant Kq ± SE ([3]; pH 6.0, 298 K): 0.8996 ± 0.42 × 10^12 L. mole^−1 s^−1
- Gibbs binding free energy change ΔG ([3]; pH 6.0, 310 K): -3.769 kcal/mol
- Stern-Volmer quenching constant KSV ± SE ([3]; pH 6.0, 310 K): 4.2857 ± 0.93 × 10^3 L mole^−1
- number of binding site n ± SE ([3]; pH 6.0, 310 K): 0.9016 ± 0.06
- quenching rate constant Kq ± SE ([3]; pH 6.0, 310 K): 0.8572 ± 0.19 × 10^12 L. mole^−1 s^−1
- enthalpy change ΔH ([3]; pH 6.0): -14.3 kcal/mol
- entropy change ΔS ([3]; pH 6.0): −142.12 J. mol^−1 K^−1
- Gibbs binding free energy change ΔG ([3]; pH 7.4, 298 K): -2.753 kcal/mol
- Stern-Volmer quenching constant KSV ± SE ([3]; pH 7.4, 298 K): 3.0657 ± 1.18 × 10^3 L mole^−1
- number of binding site n ± SE ([3]; pH 7.4, 298 K): 0.6130 ± 0.05
- quenching rate constant Kq ± SE ([3]; pH 7.4, 298 K): 0.6131 ± 0.24 × 10^12 L. mole^−1 s^−1
- Gibbs binding free energy change ΔG ([3]; pH 7.4, 310 K): -2.36 kcal/mol
- Stern-Volmer quenching constant KSV ± SE ([3]; pH 7.4, 310 K): 2.7164 ± 0.27 × 10^3 L mole^−1
- number of binding site n ± SE ([3]; pH 7.4, 310 K): 0.7235 ± 0.05
- quenching rate constant Kq ± SE ([3]; pH 7.4, 310 K): 0.5433 ± 0.05 × 10^12 L. mole^−1 s^−1
- enthalpy change ΔH ([3]; pH 7.4): -12.42 kcal/mol
- entropy change ΔS ([3]; pH 7.4): −135.72 J. mol^−1 K^−1
- Gibbs binding free energy change ΔG ([3]; pH 8.0, 298 K): -3.623 kcal/mol
- Stern-Volmer quenching constant KSV ± SE ([3]; pH 8.0, 298 K): 1.8046 ± 0.51 × 10^3 L mole^−1
- number of binding site n ± SE ([3]; pH 8.0, 298 K): 0.8005 ± 0.11
- quenching rate constant Kq ± SE ([3]; pH 8.0, 298 K): 0.3609 ± 0.10 × 10^12 L. mole^−1 s^−1
- Gibbs binding free energy change ΔG ([3]; pH 8.0, 310 K): -3.382 kcal/mol
- Stern-Volmer quenching constant KSV ± SE ([3]; pH 8.0, 310 K): 1.4572 ± 0.25 × 10^3 L mole^−1
- number of binding site n ± SE ([3]; pH 8.0, 310 K): 1.0784 ± 0.29
- quenching rate constant Kq ± SE ([3]; pH 8.0, 310 K): 0.2914 ± 0.05 × 10^12 L. mole^−1 s^−1
- enthalpy change ΔH ([3]; pH 8.0): -9.661 kcal/mol
- entropy change ΔS ([3]; pH 8.0): −84.76 J. mol^−1 K^−1
SMILES: O=C(O)c1ccc(O)cc1 [4-HBA, 4-Hydroxybenzoic acid]
- viability at 48 h, 10 mM [1]: 75.4 ± 8.61%
- viability at 72 h, 10 mM [1]: 70.4 ± 5.21%
- viability at 96 h, 10 mM [1]: 66.3 ± 7.67%
- cell viability percentage vs control group [2, 6]: did not significantly change
- morphological changes in treated cells (K562 cancer cells): rough cells, shrinking cells, irregular shape cells, and membrane blebbing
- cell viability percentage ([4]; K562, 10 mM, 48 h): did not significantly change
- cell viability percentage vs control group [4, 6]: did not significantly change
- viability at 72 h, 10 mM [5]: 90.3 ± 0.96%
- viability at 96 h, 10 mM [5]: 87.6 ± 1.01%

- concentrations at which fluorescence intensity of HSA decreased [3, 7]: 2,000 to 10,000 μM
- concentrations at which fluorescence intensity of HSA decreased ([3]; PBS pH 7.4, 298 K, 1 μM HSA): 2,000 to 10,000 μM
- fluorescence quenching mechanism [3]: dynamic quenching mechanism
- Gibbs binding free energy change ΔG ([3]; pH 6.0, 298 K): -3.411 kcal/mol
- Stern-Volmer quenching constant KSV ± SE ([3]; pH 6.0, 298 K): 1.2621 ± 0.19 × 10^3 L mole^−1
- number of binding site n ± SE ([3]; pH 6.0, 298 K): 0.7071 ± 0.08
- quenching rate constant Kq ± SE ([3]; pH 6.0, 298 K): 0.2524 ± 0.04 × 10^12 L. mole^−1 s^−1
- Gibbs binding free energy change ΔG ([3]; pH 6.0, 310 K): -3.109 kcal/mol
- Stern-Volmer quenching constant KSV ± SE ([3]; pH 6.0, 310 K): 1.4092 ± 0.09 × 10^3 L mole^−1
- number of binding site n ± SE ([3]; pH 6.0, 310 K): 0.6174 ± 0.08
- quenching rate constant Kq ± SE ([3]; pH 6.0, 310 K): 0.2818 ± 0.02 × 10^12 L. mole^−1 s^−1
- enthalpy change ΔH ([3]; pH 6.0): -10.9 kcal/mol
- entropy change ΔS ([3]; pH 6.0): −105.08 J. mol^−1 K^−1
- Gibbs binding free energy change ΔG ([3]; pH 7.4, 298 K): -2.737 kcal/mol
- Stern-Volmer quenching constant KSV ± SE ([3]; pH 7.4, 298 K): 0.7564 ± 0.03 × 10^3 L mole^−1
- number of binding site n ± SE ([3]; pH 7.4, 298 K): 0.5786 ± 0.03
- quenching rate constant Kq ± SE ([3]; pH 7.4, 298 K): 0.1513 ± 0.01 × 10^12 L. mole^−1 s^−1
- Gibbs binding free energy change ΔG ([3]; pH 7.4, 310 K): -2.35 kcal/mol
- Stern-Volmer quenching constant KSV ± SE ([3]; pH 7.4, 310 K): 0.8312 ± 0.09 × 10^3 L mole^−1
- number of binding site n ± SE ([3]; pH 7.4, 310 K): 0.3816 ± 0.09
- quenching rate constant Kq ± SE ([3]; pH 7.4, 310 K): 0.1662 ± 0.02 × 10^12 L. mole^−1 s^−1
- enthalpy change ΔH ([3]; pH 7.4): -12.45 kcal/mol
- entropy change ΔS ([3]; pH 7.4): −136.42 J. mol^−1 K^−1
- Gibbs binding free energy change ΔG ([3]; pH 8.0, 298 K): -3.069 kcal/mol
- Stern-Volmer quenching constant KSV ± SE ([3]; pH 8.0, 298 K): 0.7592 ± 0.06 × 10^3 L mole^−1
- number of binding site n ± SE ([3]; pH 8.0, 298 K): 0.6340 ± 0.04
- quenching rate constant Kq ± SE ([3]; pH 8.0, 298 K): 0.1518 ± 0.01 × 10^12 L. mole^−1 s^−1
- Gibbs binding free energy change ΔG ([3]; pH 8.0, 310 K): -2.99 kcal/mol
- Stern-Volmer quenching constant KSV ± SE ([3]; pH 8.0, 310 K): 1.0384 ± 0.07 × 10^3 L mole^−1
- number of binding site n ± SE ([3]; pH 8.0, 310 K): 0.5257 ± 0.08
- quenching rate constant Kq ± SE ([3]; pH 8.0, 310 K): 0.2077 ± 0.01 × 10^12 L. mole^−1 s^−1
- enthalpy change ΔH ([3]; pH 8.0): -5.062 kcal/mol
- entropy change ΔS ([3]; pH 8.0): −27.97 J. mol^−1 K^−1
SMILES: COc1cc(C(=O)O)ccc1O [VA, 4-hydroxy-3-methoxybenzoic acid]
- viability at 48 h, 5 mM [1]: 75.3 ± 6.23%
- viability at 48 h, 10 mM [1]: 53.5 ± 10.7%
- viability at 72 h, 5 mM [1]: 70.7 ± 11.1%
- viability at 72 h, 10 mM [1]: 41 ± 5.78%
- viability at 96 h, 5 mM [1]: 65.5 ± 2.36%
- viability at 96 h, 10 mM [1]: 35.9 ± 3.61%
- cell viability percentage vs control group ([2]; 0.01, 0.05, 0.1, 0.5, and 1 mM): did not significantly change
- morphological changes in treated cells (K562 cancer cells): rough cells, shrinking cells, irregular shape cells, and membrane blebbing
- cell viability percentage vs control group ([4]; 0.01, 0.05, 0.1, 0.5, and 1 mM): did not significantly change
- viability at 48 h, 5 mM [5]: 79.8 ± 3.98%
- viability at 48 h, 10 mM [5]: 70.6 ± 2.93%
- viability at 72 h, 5 mM [5]: 81.3 ± 6.51%
- viability at 72 h, 10 mM [5]: 58 ± 5.46%
- viability at 96 h, 5 mM [5]: 82.9 ± 5.89%
- viability at 96 h, 10 mM [5]: 56.7 ± 18.2%
